Measured values published in ChEMBL document CHEMBL3271987, “Novel pyrazolo, isoxazolo, and thiazolo steroidal systems and model analogs containing dimethyoxylaryl (or dihydroxylaryl) groups and derivatives. Synthesis, spectral properties, and biological activity” (1976).
The source made the active and inactive calls. The rule behind the calls is not given here.

Key:
Pseudomonas fluorescens = experiment: Antibacterial activity against Pseudomonas fluorescens at 91 ug/ml measured up to 24 hrs by spectrophotometry; type: functional, organism-based
Procedure, shortened: (§1)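 Compound suspended in water with 0.1% Me2SO and added to tube cultures of the bacterium growing on glucose minimal medium, to a maximum final concentration of 91 μg/ml. Growth followed by periodic absorbance readings at 540 nm over 24 hr of incubation. Complete inhibition scored at concentration limits of 1 and 91 μg/ml.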

Bacillus subtilis = experiment: Antibacterial activity against Bacillus subtilis at 91 ug/ml measured up to 24 hrs by spectrophotometry; type: functional, organism-based; procedure, shortened: as §1
KB [1] = experiment: Growth inhibition of human KB cells at < 25 ug/ml after 7 days by microscopy; type: functional
KB [2] = experiment: Growth inhibition of human KB cells at 10 ug/ml after 7 days by microscopy; type: functional; conditions: 168 h, read-out: GI
KB [3] = experiment: Growth inhibition of human KB cells at 25 ug/ml after 7 days by microscopy; type: functional; conditions: 168 h, read-out: GI
KB [4] = experiment: Growth inhibition of human KB cells at 150 ug/ml after 7 days by microscopy; type: functional, cell-based
KB [5] = experiment: Growth inhibition of human KB cells at 25 ug/ml after 7 days by microscopy
KB [6] = experiment: Growth inhibition of human KB cells at 25 to 100 ug/ml after 7 days by microscopy; type: functional, cell-based
KB [7] = experiment: Growth inhibition of human KB cells at 12 ug/ml after 7 days by microscopy; type: functional, cell-based
L1210 = experiment: Antitumor activity against mouse L1210 cells allografted in BDF1 mouse assessed as increase in life span at 0.2 mg, ip qd for 5 days relative to control; type: functional
Procedure, shortened: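 Female BDF1 mice, 35 days old, ten per group, given 1 × 10⁶ viable L1210 cells ip on day 0. Treatment on days 1–5 was 0.2 mg per injection ip, once daily (1 mg total), suspended in saline with 0.05% carboxymethylcellulose. Controls received carrier only. Readout was the ratio of mean survival time (days) of treated to control mice (T/C).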

KB [8] = experiment: Growth inhibition of human KB cells at 50 ug/ml after 7 days by microscopy; type: functional; conditions: 168 h, read-out: GI
Staphylococcus aureus = experiment: Antibacterial activity against Staphylococcus aureus clinical isolate at 91 ug/ml measured up to 24 hrs by spectrophotometry; type: functional, organism-based
Procedure, shortened: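 A recent clinical isolate was grown in tube cultures of nutrient broth. Compound was suspended in water containing 0.1% Me2SO and added to a maximum final concentration of 91 μg/ml. Absorbance at 540 nm was read periodically during 24 hr of incubation.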

Row | Structure (SMILES) | growth inhibition (GI) (Pseudomonas fluorescens) | growth inhibition (GI) (Bacillus subtilis) | further results
1 | COc1cc2c(cc1OC)C1=NN(c3ccccc3)C(=O)[C@H]1CC2 | inactive | inactive | –
2 | Oc1cc2c(cc1O)-c1c(cnn1-c1ccccc1)CC2 | inactive | Active | growth inhibition (GI) (KB [1]): 50%
3 | COc1cc2ccc3c(c2cc1OC)CCc1cnn(-c2ccc(F)cc2)c1-3 | inactive | inactive | –
4 | Oc1cc2ccc3c(c2cc1O)CCc1cnn(-c2ccc(F)cc2)c1-3 | inactive | Active | growth inhibition (GI) (KB [1]): 50%; inhibition of growth at 10 µg/mL (KB [2]): 50%
5 | Oc1ccc2c(c1)CCc1cnn(-c3ccccc3)c1-2 | inactive | inactive | –
6 | COc1cc2c(cc1OC)C1=NNC(=O)[C@H]1CC2 | inactive | inactive | –
7 | COc1cc2c(cc1OC)-c1c(cnn1S(=O)(=O)c1ccc(C)cc1)CC2 | inactive | inactive | –
8 | Oc1cc2ccc3c(c2cc1O)CCc1cn[nH]c1-3 | inactive | inactive | –
9 | C=CCNc1nc2c(s1)CCc1cc(OC)c(OC)cc1-2 | inactive | Active | inhibition of growth at 25 µg/mL (KB [3]): 50%; growth inhibition (GI) (KB [4]): Active
10 | Oc1ccc(-n2ncc3c2-c2cc(O)c(O)cc2CC3)cc1 | inactive | inactive | –
11 | COc1ccc2c(c1)CCc1cnn(-c3ccccc3)c1-2 | inactive | Active | –
12 | COc1cc2c(cc1OC)-c1nc(N)sc1CC2 | inactive | Active | growth inhibition (GI) (KB [4]): Active; growth inhibition (GI) (KB [5]): 50%
13 | COc1ccc2c3c(ccc2c1)-c1c(cnn1[C@H]1O[C@H](CO)[C@@H](O)[C@H](O)[C@H]1O)CC3 | inactive | inactive | –
14 | COc1cc2ccc3c(c2cc1OC)CCc1cnoc1-3 | inactive | Active | –
15 | COc1cc2c(cc1OC)-c1nocc1CC2 | inactive | inactive | –
16 | COc1cc2c(cc1OC)-c1c(cnn1[C@H]1O[C@H](CO)[C@@H](O)[C@H](O)[C@H]1O)CC2 | inactive | inactive | –
17 | COc1cc2ccc3c(c2cc1OC)CCc1cn[nH]c1-3 | inactive | Active | growth inhibition (GI) (KB [6]): inactive
18 | Oc1cc2c(cc1O)-c1[nH]ncc1CC2 | inactive | Active | growth inhibition (GI) (KB [7]): Active; Ratio (L1210): 1.14; growth inhibition (GI) (KB [1]): 50%
19 | COc1cc2c(cc1OC)-c1c(cnn1[C@H]1O[C@H](COC(C)=O)[C@@H](OC(C)=O)[C@H](OC(C)=O)[C@H]1OC(C)=O)CC2 | inactive | inactive | –
20 | COc1cc2c(cc1OC)-c1c(cnn1-c1ccccc1)CC2 | inactive | Active | –
21 | COc1cc2c(cc1OC)-c1[nH]ncc1CC2 | inactive | Active | inhibition of growth at 25 µg/mL (KB [3]): 50%; inhibition of growth at 50 µg/mL (KB [8]): 69%
22 | COc1cc2c(cc1OC)-c1nc(Nc3ccccc3)sc1CC2 | inactive | Active | growth inhibition (GI) (KB [5]): 50%
23 | COc1cc2c(cc1OC)-c1nc(C)sc1CC2 | inactive | inactive | –
24 | COc1ccc(-n2ncc3c2-c2cc(OC)c(OC)cc2CC3)cc1 | inactive | Active | growth inhibition (GI) (KB [6]): inactive
25 | COc1ccc2c(c1)CC[C@@H]1C(=O)NN=C21 | inactive | Active | growth inhibition (GI) (KB [5]): 50%
26 | COc1cc2c(cc1OC)-c1oncc1CC2 | inactive | Active | growth inhibition (GI) (KB [6]): inactive
27 | COc1ccc2c3c(ccc2c1)-c1c(cnn1[C@H]1O[C@H](COC(C)=O)[C@@H](OC(C)=O)[C@H](OC(C)=O)[C@H]1OC(C)=O)CC3 | inactive | Active | growth inhibition (GI) (KB [1]): 50%
28 | COc1ccc2c(c1)CCc1cnn([C@H]3O[C@H](COC(C)=O)[C@@H](OC(C)=O)[C@H](OC(C)=O)[C@H]3OC(C)=O)c1-2 | Active | Active | growth inhibition (GI) (Staphylococcus aureus): Active; growth inhibition (GI) (KB [5]): 50%
29 | COc1cc2c(cc1OC)C1=NNC(=O)[C@@]1(C)CC2 | inactive | Active | growth inhibition (GI) (KB [5]): 50%
30 | COc1cc2c(cc1OC)C1=NN(c3ccc(F)cc3)C(=O)[C@H]1CC2 | inactive | inactive | –
